Activity calls are given as the source filed them. The calls are words filed in the database; no cut-off is given here.
Tests used:
HEK293 = assay: Effect on total Abeta40 levels in HEK293 cells transfected with human APP with Swedish and London familial AD mutation incubated for 5 hrs by sandwich immuno-assay; assay type: functional, cell-based; settings: HEK293, 5 h
[1] = target: Voltage-gated inwardly rectifying potassium channel KCNH2 (Homo sapiens, UniProt Q12809); assay: Inhibition of MK499 binding to human ERG
Gamma-secretase = assay: Modulation of gamma secretase in HEK293 cells transfected with human APP with Swedish and London familial AD mutation assessed as reduction in Abeta42 levels incubated for 5 hrs by sandwich immuno-assay; assay type: cell-based
[2] = Drug level in plasma of CD rat at 30 mg/kg, po measured after 3 hrs; assay type: ADME, organism-based
Method in brief: (§1)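 Male CD rats dosed orally at 3, 10 or 30 mg/kg. Total drug concentrations measured in plasma and brain 3 h after the dose. Values are geometric means of 10 (3 mg/kg), 15 (10 mg/kg) and 5 (30 mg/kg) animals.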

Cytochrome P450 3A4 = Cytochrome P450 3A4 (Homo sapiens, UniProt P08684); assay: Inhibition of CYP3A4 (unknown origin); assay type: ADME
Cytochrome P450 2D6 = Cytochrome P450 2D6 (Homo sapiens, UniProt P10635); assay: Inhibition of CYP2D6 (unknown origin); assay type: ADME
[3] = target: T1, Nuclear receptor subfamily 1 group I member 2 (Homo sapiens, UniProt O75469); assay: Inhibition of PXR (unknown origin); assay type: ADME
T1 sequence (O75469 whole entry): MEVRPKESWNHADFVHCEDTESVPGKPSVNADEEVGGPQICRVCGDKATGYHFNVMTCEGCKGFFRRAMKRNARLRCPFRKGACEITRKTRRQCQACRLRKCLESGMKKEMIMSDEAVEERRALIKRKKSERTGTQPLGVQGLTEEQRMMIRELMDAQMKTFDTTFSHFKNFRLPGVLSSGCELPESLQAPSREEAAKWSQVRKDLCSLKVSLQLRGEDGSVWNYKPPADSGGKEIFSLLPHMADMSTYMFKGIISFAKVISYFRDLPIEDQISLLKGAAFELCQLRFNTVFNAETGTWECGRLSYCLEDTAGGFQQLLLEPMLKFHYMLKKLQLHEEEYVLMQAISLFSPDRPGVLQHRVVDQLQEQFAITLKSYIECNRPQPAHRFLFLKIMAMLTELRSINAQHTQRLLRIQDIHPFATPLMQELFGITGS

[4] = Apparent permeability of the compound; assay type: ADME; settings: not told
[5] = Drug level in brain of CD rat at 30 mg/kg, po measured after 3 hrs; assay type: ADME, organism-based; settings: read-out: Drug uptake; method in brief: as §1
Cytochrome P450 2C9 = Cytochrome P450 2C9 (Homo sapiens, UniProt P11712); assay: Inhibition of CYP2C9 (unknown origin); assay type: ADME
Rattus norvegicus [6] = assay: Reduction of Abeta42 protein level in CD rat at 30 mg/kg, po measured after 3 hrs relative to control; assay type: functional; set-up: scale not given: the % may be the effect or the level left
Method in brief: (§2)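 Male CD rats given a single oral dose (1-30 mg/kg). CSF Aβ42 measured 3 h after the dose and expressed as reduction relative to control levels. In the dose-response study, geometric means are of 29 animals (3 and 10 mg/kg groups) and 10 animals (30 mg/kg group).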

[7] = Protein binding in rat plasma; assay type: ADME, cell-free; settings: read-out: PPB (converted)
[8] = AUC (0 to infinity) in CD rat at 2 mg/kg, po; assay type: ADME, organism-based; set-up: dose 2 mg/kg, route oral, time infinity; settings: in vivo
Method in brief: (§3)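 Male CD rats, single 2 mg/kg oral dose. Plasma drug concentration-time profile used for AUC(0-∞), Cmax and oral bioavailability (F%). Values are the average of two experiments.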

[9] = Clearance in CD rat at 1 mg/kg, iv; assay type: ADME, organism-based; settings: in vivo
Method in brief: (§4)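 Male CD rats, single 1 mg/kg intravenous dose. Clearance, steady-state volume of distribution and mean residence time taken from the plasma concentration-time data. Values are the average of two experiments.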

[10] = Drug level in plasma of CD rat at 10 mg/kg, po measured after 3 hrs; assay type: ADME, organism-based; method in brief: as §1
Rattus norvegicus [11] = assay: Reduction of Abeta42 protein level in CD rat at 10 mg/kg, po measured after 3 hrs relative to control; assay type: functional; set-up: scale not given: the % may be the effect or the level left; method in brief: as §2
[12] = Drug level in brain of CD rat at 10 mg/kg, po measured after 3 hrs; assay type: ADME, organism-based; settings: read-out: Drug uptake; method in brief: as §1
[13] = Drug level in brain of CD rat at 3 mg/kg, po measured after 3 hrs; assay type: ADME, organism-based; settings: read-out: Drug uptake; method in brief: as §1
Rattus norvegicus [14] = assay: Reduction of Abeta42 protein level in CD rat at 3 to 30 mg/kg, po measured after 3 hrs relative to control; assay type: functional, organism-based; method in brief: as §2
[15] = MRT in CD rat at 1 mg/kg, iv; assay type: ADME, organism-based; settings: in vivo; method in brief: as §4
Rattus norvegicus [16] = assay: Reduction of Abeta42 protein level in CD rat at 1 mg/kg, po measured after 3 hrs relative to control; assay type: functional, organism-based; method in brief: as §2
Rattus norvegicus [17] = assay: Reduction of Abeta42 protein level in CD rat at 3 mg/kg, po measured after 3 hrs relative to control; assay type: functional; set-up: scale not given: the % may be the effect or the level left; method in brief: as §2
[18] = test system: rat MDR1A (P-glycoprotein); assay: Efflux ratio in pig LLC-PK1 cells transfected with rat MDR1A; assay type: ADME, cell-based, Sus scrofa
Method in brief: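 Rat P-gp efflux measured in LLC-PK1 cells transfected with rat MDR1A. Reported as the ratio of B-to-A over A-to-B transport.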

[19] = Cmax in CD rat at 2 mg/kg, po; assay type: ADME, organism-based; set-up: dose 2 mg/kg, route oral; settings: in vivo; method in brief: as §3
[20] = Selectivity index, ratio of IC50 for effect on total Abeta40 levels in HEK293 cells transfected with human APP with Swedish and London familial AD mutation incubated for 5 hrs by sandwich immuno-assay to IC50 for modulation of gamma secretase in HEK293 cells transfected with human APP with Swedish and London familial AD mutation assessed as reduction in Abeta42 levels incubated for 5 hrs by sandwich immuno-assay
[21] = Volume of distribution at steady state in CD rat at 1 mg/kg, iv; assay type: ADME, organism-based; settings: in vivo, read-out: Vdss; method in brief: as §4
[22] = Drug level in plasma of CD rat at 3 mg/kg, po measured after 3 hrs; assay type: ADME, organism-based; method in brief: as §1
[23] = Oral bioavailability CD rat at 2 mg/kg; assay type: ADME, organism-based; settings: in vivo; method in brief: as §3

Cytochrome P450 3A4, sequence (P08684 whole entry): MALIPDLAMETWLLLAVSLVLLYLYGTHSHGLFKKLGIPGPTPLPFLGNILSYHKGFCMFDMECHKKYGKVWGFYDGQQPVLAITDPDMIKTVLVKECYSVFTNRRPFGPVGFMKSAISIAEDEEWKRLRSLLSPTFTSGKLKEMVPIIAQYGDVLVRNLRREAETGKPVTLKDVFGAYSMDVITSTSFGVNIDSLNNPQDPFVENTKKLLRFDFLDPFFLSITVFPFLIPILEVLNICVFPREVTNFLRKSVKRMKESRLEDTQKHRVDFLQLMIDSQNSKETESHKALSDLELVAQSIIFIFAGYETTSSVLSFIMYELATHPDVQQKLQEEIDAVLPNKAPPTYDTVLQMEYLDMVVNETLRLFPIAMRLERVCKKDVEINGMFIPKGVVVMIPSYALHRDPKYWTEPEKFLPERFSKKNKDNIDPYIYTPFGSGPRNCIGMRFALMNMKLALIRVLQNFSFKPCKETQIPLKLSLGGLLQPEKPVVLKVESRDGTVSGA
Cytochrome P450 2C9, sequence (P11712 whole entry): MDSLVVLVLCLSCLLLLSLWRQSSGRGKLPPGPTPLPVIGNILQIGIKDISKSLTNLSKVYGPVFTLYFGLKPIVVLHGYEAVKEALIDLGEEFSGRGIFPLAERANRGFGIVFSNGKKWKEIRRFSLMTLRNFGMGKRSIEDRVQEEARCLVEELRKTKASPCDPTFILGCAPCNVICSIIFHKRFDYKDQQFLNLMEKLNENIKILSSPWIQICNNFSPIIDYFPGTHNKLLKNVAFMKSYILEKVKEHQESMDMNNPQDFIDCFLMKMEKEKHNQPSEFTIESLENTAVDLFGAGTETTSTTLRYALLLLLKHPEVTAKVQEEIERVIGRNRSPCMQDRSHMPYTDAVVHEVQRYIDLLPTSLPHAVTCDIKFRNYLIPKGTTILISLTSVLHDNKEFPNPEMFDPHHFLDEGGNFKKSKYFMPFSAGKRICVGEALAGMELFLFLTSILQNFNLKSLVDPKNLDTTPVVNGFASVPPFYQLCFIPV
Voltage-gated inwardly rectifying potassium channel KCNH2, sequence (Q12809 whole entry): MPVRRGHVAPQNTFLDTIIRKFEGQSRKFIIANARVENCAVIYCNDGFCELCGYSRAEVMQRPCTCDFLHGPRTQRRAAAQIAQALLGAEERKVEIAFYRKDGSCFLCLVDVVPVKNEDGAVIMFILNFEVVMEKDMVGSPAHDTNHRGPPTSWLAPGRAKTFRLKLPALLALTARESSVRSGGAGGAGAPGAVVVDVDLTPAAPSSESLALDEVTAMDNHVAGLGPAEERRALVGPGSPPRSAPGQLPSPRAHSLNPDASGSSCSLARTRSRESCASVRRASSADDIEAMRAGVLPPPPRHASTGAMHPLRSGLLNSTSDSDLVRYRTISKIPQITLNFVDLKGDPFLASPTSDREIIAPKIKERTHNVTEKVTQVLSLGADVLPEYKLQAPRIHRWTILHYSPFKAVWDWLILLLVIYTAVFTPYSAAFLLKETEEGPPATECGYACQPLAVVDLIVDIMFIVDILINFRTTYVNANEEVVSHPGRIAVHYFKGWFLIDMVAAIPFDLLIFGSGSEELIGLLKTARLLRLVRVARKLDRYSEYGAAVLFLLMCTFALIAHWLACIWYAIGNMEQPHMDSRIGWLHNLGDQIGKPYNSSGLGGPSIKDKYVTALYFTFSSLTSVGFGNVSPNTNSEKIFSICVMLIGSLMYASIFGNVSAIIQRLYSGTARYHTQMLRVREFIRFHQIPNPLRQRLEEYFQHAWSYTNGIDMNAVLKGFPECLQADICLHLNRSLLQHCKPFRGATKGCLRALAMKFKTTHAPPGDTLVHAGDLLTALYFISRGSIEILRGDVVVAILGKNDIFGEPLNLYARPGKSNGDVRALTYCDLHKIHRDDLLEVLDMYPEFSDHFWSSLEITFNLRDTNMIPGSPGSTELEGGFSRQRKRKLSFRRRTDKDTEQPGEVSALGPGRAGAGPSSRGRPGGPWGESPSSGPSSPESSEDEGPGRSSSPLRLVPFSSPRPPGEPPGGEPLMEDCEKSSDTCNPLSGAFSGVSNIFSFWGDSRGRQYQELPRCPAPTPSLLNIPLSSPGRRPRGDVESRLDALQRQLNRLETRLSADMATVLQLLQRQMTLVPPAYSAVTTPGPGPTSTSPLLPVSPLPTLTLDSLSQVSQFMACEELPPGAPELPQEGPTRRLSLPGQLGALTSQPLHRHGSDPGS
Cytochrome P450 2D6, sequence (P10635 whole entry): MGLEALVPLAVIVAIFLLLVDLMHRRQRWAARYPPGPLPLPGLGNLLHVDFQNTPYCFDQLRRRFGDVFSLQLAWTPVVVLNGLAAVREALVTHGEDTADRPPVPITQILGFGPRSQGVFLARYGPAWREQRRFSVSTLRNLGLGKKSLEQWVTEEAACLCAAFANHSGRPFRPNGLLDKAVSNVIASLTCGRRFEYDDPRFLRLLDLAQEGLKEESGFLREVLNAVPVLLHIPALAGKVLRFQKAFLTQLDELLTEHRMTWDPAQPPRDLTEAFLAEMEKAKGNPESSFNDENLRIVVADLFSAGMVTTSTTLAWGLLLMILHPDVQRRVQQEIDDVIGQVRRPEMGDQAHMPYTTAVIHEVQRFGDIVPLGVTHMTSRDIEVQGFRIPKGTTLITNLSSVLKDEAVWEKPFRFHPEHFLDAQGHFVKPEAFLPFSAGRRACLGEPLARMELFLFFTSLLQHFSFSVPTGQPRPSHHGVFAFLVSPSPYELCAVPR

Compound `COc1cc(C2=CC3=NO[C@H](c4cc(F)c(F)c(F)c4)CN3CCC2)ccc1-n1cnc(C)c1` has an IC50 (HEK293) of 14 µM, an IC50 [1] of 3.35 µM and an IC50 (Gamma-secretase) of 0.107 µM. The concentration at 3 h [2] was 14.2 µM, the IC50 (Cytochrome P450 3A4) was 34 µM and the IC50 (Cytochrome P450 2D6) was 48 µM. For the same compound, the IC50 [3] was > 30 µM, the Papp [4] was 220 nm/s and the concentration at 3 h [5] was 2.1 µM. For the same compound, the IC50 (Cytochrome P450 2C9) was 18 µM and the Activity (Rattus norvegicus [6]) was 52%.

`COc1cc(C2=CC3=NOC(CO)(c4ccc(F)cc4)N3CCO2)ccc1-n1cnc(C)c1` (stereo not given) showed an IC50 (Gamma-secretase) of 0.512 µM.

`COc1cc(/C=C2\CCCN3C2=NO[C@H](c2cc(F)cc(F)c2)[C@@H]3C)ccc1-n1cnc(C)c1` gave a fraction unbound [7] of 0.005, an AUC(0-inf) [8] of 8 µM·h and a clearance [9] of 0.6 L/h/kg. It also gave a concentration at 3 h [10] of 4.83 µM, an IC50 (HEK293) of 12 µM and an Activity (Rattus norvegicus [11]) of 52%. It also gave an IC50 [1] of 2.01 µM, an IC50 (Gamma-secretase) of 0.052 µM and a concentration at 3 h [12] of 4.2 µM. For the same compound, the concentration at 3 h [2] was 8.8 µM, the IC50 (Cytochrome P450 3A4) was 16 µM and the IC50 (Cytochrome P450 2D6) was 49 µM. The IC50 [3] was 15 µM, the concentration at 3 h [13] was 0.81 µM and the Papp [4] was 170 nm/s. For the same compound, the Activity (Rattus norvegicus [14]) was “Dose-dependent effect”, the concentration at 3 h [5] was 7.5 µM and the MRT [15] was 1.7 h. The Activity (Rattus norvegicus [16]) was “inactive”, the Activity (Rattus norvegicus [17]) was 24% and the efflux ratio [18] was 2.46. For the same compound, the Cmax [19] was 1.3 µM, the “Ratio IC50” value [20] was 248 and the Vd [21] was 1.1 L/kg. The IC50 (Cytochrome P450 2C9) was 33 µM, the concentration at 3 h [22] was 0.91 µM and the bioavailability [23] was 79%. It also gave an Activity (Rattus norvegicus [6]) of 73%.

`COc1cc(C2=NOCC3C(Oc4cc(F)cc(F)c4)CCCN23)ccc1-n1cnc(C)c1` (stereo not given) gave an IC50 (Gamma-secretase) of 0.4 µM.

`COc1cc(C2=CC3=NOC[C@H](c4cc(F)c(F)c(F)c4)N3CCC2)ccc1-n1cnc(C)c1` gave an IC50 (HEK293) of 16 µM, an IC50 [1] of 2.61 µM and an IC50 (Gamma-secretase) of 0.143 µM. It also gave a concentration at 3 h [2] of 1.4 µM, an IC50 (Cytochrome P450 3A4) of 30 µM and an IC50 (Cytochrome P450 2D6) of 8 µM. For the same compound, the IC50 [3] was > 15 µM, the Papp [4] was 230 nm/s and the concentration at 3 h [5] was 1.3 µM. For the same compound, the IC50 (Cytochrome P450 2C9) was 8 µM.

For `COc1cc(/C=C2\CCCN3C2=NO[C@@H](c2cc(F)cc(F)c2)[C@@H]3C)ccc1-n1cnc(C)c1`, the IC50 (HEK293) was > 20 µM and the IC50 (Gamma-secretase) was 9.29 µM.

Work on `COc1cc(C(=O)N2CCCC(Cc3ccc(F)cc3)C2)ccc1-n1cnc(C)c1` (stereo not given) yielded an IC50 (Gamma-secretase) of 1.55 µM.

In the case of `COc1cc(/C=C2\CCCN3C2=NO[C@]3(CO)c2ccc(F)cc2)ccc1-n1cnc(C)c1`, the IC50 (Gamma-secretase) is reported as 0.029 µM.

In the case of `COc1cc(-c2nnc3n2CCCN3C(C)c2cc(F)c(F)c(F)c2)ccc1-n1cnc(C)c1` (stereo not given), the IC50 (Gamma-secretase) is reported as 0.116 µM.

Work on `COc1cc(/C=C2\CCCN3C2=NOCC[C@@H]3c2cc(F)c(F)c(F)c2)ccc1-n1cnc(C)c1` yielded an IC50 (Gamma-secretase) of 0.039 µM.

In the case of `COc1cc(/C=C2\CCCN3C2=NO[C@H](c2cc(F)c(F)c(F)c2)[C@@H]3C)ccc1-n1cnc(C)c1`, the IC50 (HEK293) is reported as > 20 µM, the IC50 [1] is reported as 1.61 µM and the IC50 (Gamma-secretase) is reported as 0.055 µM. It also gave a concentration at 3 h [2] of 13.1 µM, an IC50 (Cytochrome P450 3A4) of 29 µM and an IC50 (Cytochrome P450 2D6) of 49 µM. The IC50 [3] was > 10 µM, the Papp [4] was 140 nm/s and the concentration at 3 h [5] was 11.1 µM. For the same compound, the “Ratio IC50” value [20] was >367, the IC50 (Cytochrome P450 2C9) was 37 µM and the Activity (Rattus norvegicus [6]) was 80%.

With `CCC(NC(=O)/C=C/c1ccc(-n2cnc(C)c2)c(OC)c1)c1ccc(F)cc1` (stereo not given) the IC50 (Gamma-secretase) was 0.462 µM.

With `COc1cc(/C=C2\CCCN3CC(c4cc(F)c(F)c(F)c4)ON=C23)ccc1-n1cnc(C)c1` (stereo not given) the IC50 (Gamma-secretase) was 0.048 µM.

Work on `COc1cc(/C=C2\CCCN3C2=NOC[C@@H]3c2ccc(F)cc2)ccc1-n1cnc(C)c1` yielded an IC50 (Gamma-secretase) of 0.033 µM.

With `COc1cc(C2=NOCC3C(Oc4ccc(Cl)cc4C(F)(F)F)CCCN23)ccc1-n1cnc(C)c1` (stereo not given) the IC50 (Gamma-secretase) was 0.015 µM.

For `COc1cc(/C=C2\CCCN3C2=NOC[C@@H]3c2cc(F)c(F)c(F)c2)ccc1-n1cnc(C)c1`, the IC50 (Gamma-secretase) was 0.037 µM.

With `COc1cc(/C=C2\CCCN3C2=NO[C@H](c2cc(F)c(F)c(F)c2)[C@@H]3CO)ccc1-n1cnc(C)c1` the IC50 (HEK293) was 15 µM, the IC50 (Gamma-secretase) was 0.069 µM and the “Ratio IC50” value [20] was 221.

In the case of `COc1cc(/C=C2\CCCN3C2=NO[C@H](c2cc(F)cc(F)c2)[C@@H]3C(C)C)ccc1-n1cnc(C)c1`, the IC50 (HEK293) is reported as 19 µM, the IC50 (Gamma-secretase) is reported as 0.113 µM and the “Ratio IC50” value [20] is reported as 174.
